According to ChEMBL document CHEMBL3992570, “Integrated Platform for Expedited Synthesis-Purification-Testing of Small Molecule Libraries” (ACS Med Chem Lett, 2017):

Key:
[1] = target: T1, Polycomb protein EED (Homo sapiens, UniProt O75530); assay: Inhibition of pyrrolidine inhibitor-based oregon-green probe binding to GST-tagged EED (unknown origin) after 1 hr by assay explorer integrated LanthaScreen TR-FRET assay
In short: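 On the integrated platform, HPLC fractions were quantified by charged aerosol detection (calibrated with ketoprofen) and dissolved in DMSO to 10 mM stocks. An 11-point, 3-fold serial dilution followed. 50 nL of each dilution was pin-transferred into 10 µL assay buffer (0.5% DMSO final) and incubated 1 h at 25 °C. TR-FRET was read on EnVision, and activity was obtained by curve fitting.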

[2] = target: T1, Polycomb protein EED; assay: Inhibition of pyrrolidine inhibitor-based oregon-green probe binding to GST-tagged EED (unknown origin) after 1 hr by LanthaScreen TR-FRET assay
In short: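 Compounds were made, purified and tested conventionally as separate steps, under the same assay conditions as the integrated run. Compound in DMSO was added to assay buffer (0.5% DMSO final) and incubated 1 h at 25 °C. The TR-FRET signal was read on a plate reader, and activity was derived by curve fitting.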

T1 sequence (O75530 whole entry): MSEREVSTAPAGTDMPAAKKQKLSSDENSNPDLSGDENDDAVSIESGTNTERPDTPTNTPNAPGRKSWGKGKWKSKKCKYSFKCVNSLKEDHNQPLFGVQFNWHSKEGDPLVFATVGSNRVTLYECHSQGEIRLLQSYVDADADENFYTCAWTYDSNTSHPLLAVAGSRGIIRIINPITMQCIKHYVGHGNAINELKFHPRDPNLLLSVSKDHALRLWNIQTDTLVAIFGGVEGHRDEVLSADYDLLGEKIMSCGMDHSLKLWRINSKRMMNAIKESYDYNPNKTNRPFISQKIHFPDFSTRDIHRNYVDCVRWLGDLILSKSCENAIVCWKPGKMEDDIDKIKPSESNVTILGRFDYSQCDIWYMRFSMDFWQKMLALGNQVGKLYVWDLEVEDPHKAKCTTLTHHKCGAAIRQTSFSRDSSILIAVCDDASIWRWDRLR

Structure (SMILES) | IC50 [1] [nM] | IC50 [2] [nM]
Cc1cccc(F)c1CN1C[C@H](c2ccc(N3CCN(c4ccncc4)CC3)cc2)[C@@H](N(C)C)C1 | 10 | 10
Cc1cccc(F)c1CN1C[C@H](c2ccc(N3CCC(C#N)CC3)cc2)[C@@H](N(C)C)C1 | 70 | 140
Cc1cccc(F)c1CN1C[C@H](c2ccc(N3CCC(N(C)C)CC3)cc2)[C@@H](N(C)C)C1 | 40 | 100
Cc1cc([C@H]2CN(Cc3c(C)cccc3F)C[C@@H]2N(C)C)ccc1C(=O)N(C)C | 110 | 180
Cc1cc([C@H]2CN(Cc3c(C)cccc3F)C[C@@H]2N(C)C)ccc1C(=O)N1CCN(C)CC1 | 260 | 480
CC(=O)NC1CCN(c2ccc([C@H]3CN(Cc4c(C)cccc4F)C[C@@H]3N(C)C)cc2)CC1 | 40 | 160
Cc1cc([C@H]2CN(Cc3c(C)cccc3F)C[C@@H]2N(C)C)ccc1C(=O)N1CCN(CCO)CC1 | 270 | 380
CC(=O)N[C@H]1CCN(c2ccc([C@H]3CN(Cc4c(C)cccc4F)C[C@@H]3N(C)C)cc2)C1 | 90 | 240
Cc1cccc(F)c1CN1C[C@H](c2ccc(N3CCC(N4CCOCC4)CC3)cc2)[C@@H](N(C)C)C1 | 40 | 60
Cc1cccc(F)c1CN1C[C@H](c2ccc(N3CCN(c4ccccc4S(C)(=O)=O)CC3)cc2)[C@@H](N(C)C)C1 | 70 | 190
Cc1cccc(F)c1CN1C[C@H](c2ccc(N(C)C3CCN(C)CC3)cc2)[C@@H](N(C)C)C1 | 90 | 350
Cc1cccc(F)c1CN1C[C@H](c2ccc(N3CCN(c4nccs4)CC3)cc2)[C@@H](N(C)C)C1 | 30 | 40
CCN(CC)C(=O)c1ccc([C@H]2CN(Cc3c(C)cccc3F)C[C@@H]2N(C)C)cc1C | 100 | 250
Cc1cc([C@H]2CN(Cc3c(C)cccc3F)C[C@@H]2N(C)C)ccc1C(=O)NCCN(C)C | 80 | 150
Cc1cccc(F)c1CN1C[C@H](c2ccc(N3CCC(C)CC3)cc2)[C@@H](N(C)C)C1 | 40 | 140
Cc1cc([C@H]2CN(Cc3c(C)cccc3F)C[C@@H]2N(C)C)ccc1C(=O)NCc1ccncc1 | 70 | 110
Cc1cccc(F)c1CN1C[C@H](c2ccc(N3CCn4ccnc4C3)cc2)[C@@H](N(C)C)C1 | 70 | 100
Cc1ccc(S(=O)(=O)N2CCN(c3ccc([C@H]4CN(Cc5c(C)cccc5F)C[C@@H]4N(C)C)cc3)CC2)cc1 | 50 | 80
CC(=O)N[C@@H]1CCN(c2ccc([C@H]3CN(Cc4c(C)cccc4F)C[C@@H]3N(C)C)cc2)C1 | 160 | –
Cc1cc([C@H]2CN(Cc3c(C)cccc3F)C[C@@H]2N(C)C)ccc1C(=O)Nc1cccnc1 | 80 | 100
Cc1cccc(F)c1CN1C[C@H](c2ccc(N3CCN(S(=O)(=O)c4cccc(F)c4)CC3)cc2)[C@@H](N(C)C)C1 | 40 | 50
Cc1cccc(F)c1CN1C[C@H](c2ccc(N3CCN(c4ccccc4)CC3)cc2)[C@@H](N(C)C)C1 | 50 | 90
Cc1cc([C@H]2CN(Cc3c(C)cccc3F)C[C@@H]2N(C)C)ccc1C(=O)NCc1ccccn1 | 70 | 80
Cc1ccc(N2CCN(c3ccc([C@H]4CN(Cc5c(C)cccc5F)C[C@@H]4N(C)C)cc3)CC2)cc1 | 150 | 220
